According to ChEMBL document CHEMBL3297677, “A new 9-alkyladenine-cyclic methylglyoxal diadduct activates wt- and F508del-cystic fibrosis transmembrane conductance regulator (CFTR) in vitro and in vivo” (Eur J Med Chem, 2014):
Active and inactive are the calls of the source. The calls are words filed in the database; no cut-off is given here.

Tests used:
[1] = molecular target: T1, Cystic fibrosis transmembrane conductance regulator (Homo sapiens, UniProt P13569); assay: Activation of wild-type CFTR (unknown origin) expressed in forskolin-stimulated CHO cells assessed as increase in iodide efflux by gamma counting; format: cell-based
In short: (§1)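 Iodide efflux with a robotic system. Cells were loaded at 37 °C for 30 min in Krebs' solution with 1 mM KI and Na¹²⁵I so the label reached equilibrium. The first three aliquots (t0–t2) in cold Krebs' buffer gave the baseline, and compound medium was used for t3–t8. Residual radioactivity was extracted with 0.1 M NaOH/0.1% SDS and gamma-counted. Relative rate = k_peak − k_basal (min⁻¹), expressed as % of maximal activation. EC50 came from nonlinear regression.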
Target sequence in this assay (P13569 whole entry): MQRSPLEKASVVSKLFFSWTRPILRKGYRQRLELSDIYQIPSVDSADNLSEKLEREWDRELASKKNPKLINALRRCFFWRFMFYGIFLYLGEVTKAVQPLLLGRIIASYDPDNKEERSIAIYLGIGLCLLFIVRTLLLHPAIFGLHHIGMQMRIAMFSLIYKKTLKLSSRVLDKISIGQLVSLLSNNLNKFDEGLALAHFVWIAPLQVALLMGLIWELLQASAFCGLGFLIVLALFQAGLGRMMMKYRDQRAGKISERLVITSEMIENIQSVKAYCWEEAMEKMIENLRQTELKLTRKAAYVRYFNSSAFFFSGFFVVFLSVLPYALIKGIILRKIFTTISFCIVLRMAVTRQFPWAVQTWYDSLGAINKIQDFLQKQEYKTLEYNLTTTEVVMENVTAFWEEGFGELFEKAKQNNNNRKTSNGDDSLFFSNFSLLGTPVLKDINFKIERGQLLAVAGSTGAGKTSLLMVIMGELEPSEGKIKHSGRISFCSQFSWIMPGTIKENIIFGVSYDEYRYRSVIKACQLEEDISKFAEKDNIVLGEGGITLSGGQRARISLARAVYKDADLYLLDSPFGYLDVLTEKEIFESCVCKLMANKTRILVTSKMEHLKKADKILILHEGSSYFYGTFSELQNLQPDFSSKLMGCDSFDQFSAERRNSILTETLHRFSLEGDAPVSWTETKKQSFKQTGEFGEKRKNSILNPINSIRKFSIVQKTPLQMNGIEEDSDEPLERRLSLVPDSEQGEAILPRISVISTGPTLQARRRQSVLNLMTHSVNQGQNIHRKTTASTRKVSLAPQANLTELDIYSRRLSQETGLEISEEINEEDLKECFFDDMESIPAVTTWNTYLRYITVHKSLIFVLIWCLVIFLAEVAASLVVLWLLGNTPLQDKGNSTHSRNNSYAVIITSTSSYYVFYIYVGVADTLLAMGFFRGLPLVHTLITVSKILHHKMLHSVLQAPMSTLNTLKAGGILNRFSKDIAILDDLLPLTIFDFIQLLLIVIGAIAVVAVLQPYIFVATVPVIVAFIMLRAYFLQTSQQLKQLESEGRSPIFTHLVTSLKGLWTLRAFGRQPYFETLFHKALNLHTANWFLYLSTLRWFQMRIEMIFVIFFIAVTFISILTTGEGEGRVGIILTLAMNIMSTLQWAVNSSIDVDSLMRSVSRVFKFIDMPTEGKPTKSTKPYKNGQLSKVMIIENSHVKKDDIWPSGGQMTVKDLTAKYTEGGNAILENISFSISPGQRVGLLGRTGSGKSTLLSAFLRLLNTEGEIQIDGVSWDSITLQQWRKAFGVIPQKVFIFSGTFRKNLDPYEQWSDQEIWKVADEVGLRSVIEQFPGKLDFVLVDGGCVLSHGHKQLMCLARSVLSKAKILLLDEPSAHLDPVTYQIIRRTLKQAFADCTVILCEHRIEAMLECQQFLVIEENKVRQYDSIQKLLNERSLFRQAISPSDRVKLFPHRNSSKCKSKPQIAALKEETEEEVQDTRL

[2] = molecular target: T1, Cystic fibrosis transmembrane conductance regulator; assay: Activation of wild-type CFTR (unknown origin) expressed in forskolin-stimulated CHO cells assessed as increase in iodide efflux at 100 uM by gamma counting; format: cell-based; in short: as §1
Target sequence in this assay (P13569 whole entry, looked up): as the sequence (P13569 whole entry) above

CHO = assay: Cytotoxicity against wild-type CFTR transfected CHO cells upto 300 uM after 24 hrs by MTT assay; format: cell-based, Cricetulus griseus; settings: chinese hamster
In short: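 Wt-CFTR CHO cells were exposed for 24 h, and viability was read by MTT reduction to formazan. Controls were untreated cells and cells deprived of medium for 24 h.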

[3] = molecular target: T1, Cystic fibrosis transmembrane conductance regulator; assay: Activation of CFTR in human MM39 cells by DiSBAC2(3) dye based fluorescence analysis in presence of 1 uM CFTRinh-172; format: cell-based
In short: (§2)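 Human tracheal gland MM39 cells were imaged cell by cell with the potential-sensitive oxonol probe DiSBAC2(3) (ex 535 nm, em 560 nm). Signal is Fx = (Ft − F0)/F0 × 100 relative to the time of stimulus addition. Histograms show the stable fluorescence variation, as mean ± SEM. The CFTR inhibitor CFTRinh-172 was used at 1 µM. Runs were done with or without forskolin.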
Target sequence in this assay (P13569 whole entry, looked up): as the sequence (P13569 whole entry) above

Rattus norvegicus [4] = assay: Potentiation of isprenaline-induced salivary secretion in male Wistar rat assessed as net weight of saliva secreted at 30 uM, sc followed by treatment with 1 mM cholinergic inhibitor atropine; format: functional, organism-based
In short: (§3)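 Male Wistar rats (250–300 g) were held supine. Basal secretion was blocked with atropine (1 mM). Saline containing 1 mM atropine plus compound (30 µM), isoprenaline (10 µM) or both was then injected subcutaneously into the cheek. Saliva was collected on paper pieces changed every 4 min and weighed. Secretion rate = saliva weight / collection time (min) / body weight (g).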

[5] = molecular target: T1, Cystic fibrosis transmembrane conductance regulator; assay: Activation of CFTR in forskolin-stimulated human MM39 cells by DiSBAC2(3) dye based fluorescence analysis; format: cell-based; in short: as §2
Target sequence in this assay (P13569 whole entry, looked up): as the sequence (P13569 whole entry) above

Rattus norvegicus [6] = assay: Effect on salivary secretion in male Wistar rat assessed as net weight of saliva secreted at 30 uM, sc followed by treatment with 1 mM cholinergic inhibitor atropine; format: functional, organism-based; in short: as §3
[7] = molecular target: T1, Cystic fibrosis transmembrane conductance regulator; assay: Activation of CFTR in human MM39 cells by DiSBAC2(3) dye based fluorescence analysis; format: cell-based; in short: as §2
Target sequence in this assay (P13569 whole entry, looked up): as the sequence (P13569 whole entry) above

[8] = molecular target: Cystic fibrosis transmembrane conductance regulator (Homo sapiens, UniProt P13569, F508DEL); assay: (§4) Activation of CFTR F508 deletion mutant in forskolin-stimulated and miglustat-corrected human […] cells assessed as increase in iodide efflux by gamma counting; format: cell-based; in short: as §1
Cystic fibrosis transmembrane conductance regulator (Homo sapiens, UniProt P13569, F508DEL), sequence (P13569 as listed by the source): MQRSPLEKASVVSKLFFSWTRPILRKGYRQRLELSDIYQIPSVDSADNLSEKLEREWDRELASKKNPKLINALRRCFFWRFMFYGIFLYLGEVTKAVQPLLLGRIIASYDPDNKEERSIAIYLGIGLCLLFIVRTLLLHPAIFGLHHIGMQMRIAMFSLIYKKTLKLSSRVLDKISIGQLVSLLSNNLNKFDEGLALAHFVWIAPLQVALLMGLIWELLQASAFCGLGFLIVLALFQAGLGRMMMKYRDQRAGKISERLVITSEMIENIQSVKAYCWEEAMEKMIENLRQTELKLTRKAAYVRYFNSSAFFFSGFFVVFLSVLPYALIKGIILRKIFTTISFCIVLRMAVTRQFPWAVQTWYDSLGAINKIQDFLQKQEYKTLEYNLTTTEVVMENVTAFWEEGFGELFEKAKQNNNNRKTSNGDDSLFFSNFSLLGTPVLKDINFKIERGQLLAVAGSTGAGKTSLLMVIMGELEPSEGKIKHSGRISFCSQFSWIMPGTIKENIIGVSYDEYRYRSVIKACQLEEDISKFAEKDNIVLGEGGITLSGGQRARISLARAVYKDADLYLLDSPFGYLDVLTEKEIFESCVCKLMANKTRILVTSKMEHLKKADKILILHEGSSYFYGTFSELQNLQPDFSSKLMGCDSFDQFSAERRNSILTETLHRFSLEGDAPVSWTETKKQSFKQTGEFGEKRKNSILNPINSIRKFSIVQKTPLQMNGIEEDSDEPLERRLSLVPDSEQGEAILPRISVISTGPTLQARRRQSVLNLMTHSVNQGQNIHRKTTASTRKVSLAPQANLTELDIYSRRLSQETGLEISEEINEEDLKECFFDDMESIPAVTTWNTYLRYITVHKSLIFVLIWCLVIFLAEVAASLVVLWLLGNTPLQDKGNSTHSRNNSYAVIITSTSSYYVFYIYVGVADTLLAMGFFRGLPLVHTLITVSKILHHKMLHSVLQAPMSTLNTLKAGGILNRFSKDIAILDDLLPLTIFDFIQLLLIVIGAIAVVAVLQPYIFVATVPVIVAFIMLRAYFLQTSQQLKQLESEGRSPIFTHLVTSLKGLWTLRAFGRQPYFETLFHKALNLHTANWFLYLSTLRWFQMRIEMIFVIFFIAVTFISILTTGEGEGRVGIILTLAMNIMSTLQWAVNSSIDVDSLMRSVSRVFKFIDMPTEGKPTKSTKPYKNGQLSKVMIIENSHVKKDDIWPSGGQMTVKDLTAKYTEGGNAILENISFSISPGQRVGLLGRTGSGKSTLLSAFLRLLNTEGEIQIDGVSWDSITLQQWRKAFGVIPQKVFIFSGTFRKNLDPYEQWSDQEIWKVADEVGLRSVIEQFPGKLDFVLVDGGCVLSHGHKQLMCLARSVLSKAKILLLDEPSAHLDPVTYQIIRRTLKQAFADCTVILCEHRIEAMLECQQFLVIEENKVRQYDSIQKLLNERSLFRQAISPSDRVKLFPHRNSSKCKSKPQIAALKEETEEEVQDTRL

[9] = system: Cystic fibrosis transmembrane conductance regulator (Homo sapiens), P13569 [F508del]; assay: as §4; format: cell-based; in short: as §1
Cystic fibrosis transmembrane conductance regulator (Homo sapiens), P13569 [F508del], sequence (P13569 as listed by the source): as above

[10] = molecular target: T1, Cystic fibrosis transmembrane conductance regulator; assay: Activation of CFTR in forskolin-stimulated human MM39 cells by DiSBAC2(3) dye based fluorescence analysis in presence of 1 uM CFTRinh-172; format: cell-based; in short: as §2
Target sequence in this assay (P13569 whole entry, looked up): as the sequence (P13569 whole entry) above

`C=CCn1cnc2c1N=CN1C2=N[C@](C)(C(=O)O)[C@H](O)[C@]1(C)O` gave an EC50 [1] of 2.1 µM.

With `Cn1cnc2c1N=CN1C2=N[C@](C)(C(=O)O)[C@@H](O)[C@@]1(C)O` the Activity [2] was “inactive”.

For `CC(C)n1cnc2c1N=CN1C2=N[C@](C)(C(=O)O)[C@@H](O)[C@@]1(C)O`, the Activity [2] was “inactive”.

For `CCn1cnc2c1N=CN1C2=N[C@](C)(C(=O)O)[C@@H](O)[C@@]1(C)O`, the Activity [2] was “inactive”.

`C#CCn1cnc2c1N=CN1C2=N[C@](C)(C(=O)O)[C@@H](O)[C@@]1(C)O` was tested, and the Activity [2] was “inactive”.

With `C[C@]1(C(=O)O)N=C2c3ncn(CCCO)c3N=CN2[C@](C)(O)[C@@H]1O` the Activity [2] was “inactive”.

For `C[C@]1(C(=O)O)N=C2c3ncn(Cc4ccccc4)c3N=CN2[C@](C)(O)[C@@H]1O`, the Activity [2] was “inactive”.

In the case of `C=CCn1cnc2c1N=CN1C2=N[C@](C)(C(=O)O)[C@@H](O)[C@@]1(C)O`, the Activity (CHO) is reported as “Non-toxic”, the Activity [3] is reported as “inactive” and the Activity (Rattus norvegicus [4]) is reported as “Active”. The Activity [5] was “Active”, the Activity (Rattus norvegicus [6]) was “inactive” and the EC50 [1] was 7.5 µM. For the same molecule, the Activity [7] was “Active”, the EC50 [8] was 104 µM and the Activity [9] was “Dose-dependent effect”. The Activity [2] was “Active” and the Activity [10] was “inactive”.

`CCCCn1cnc2c1N=CN1C2=N[C@](C)(C(=O)O)[C@@H](O)[C@@]1(C)O` was tested, and the Activity [2] was “inactive”.

With `C[C@]1(C(=O)O)N=C2c3ncn(CCCc4ccccc4)c3N=CN2[C@](C)(O)[C@@H]1O` the Activity [2] was “inactive”.
